Test results taken from ChEMBL document CHEMBL2046311, “Design, synthesis, and molecular hybrids of caudatin and cinnamic acids as novel anti-hepatitis B virus agents” (Eur J Med Chem, 2012).

Tests used:
Hepatitis B virus [1] = assay: Antiviral activity against Hepatitis B virus infected in human HepG2(2.2.15) cells assessed as inhibition of viral e antigen secretion by ELISA; format: functional, organism-based
In short: (§1)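 HepG 2.2.15 cells in RPMI-1640 with 10% fetal calf serum at 37 °C, 5% CO2. Compounds dissolved in DMSO, culture DMSO below 2.5 μL/mL. Secreted HBeAg and HBsAg measured by ELISA. IC50 values are means of at least two experiments.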

Hepatitis B virus [2] = assay: Antiviral activity against Hepatitis B virus infected in human HepG2(2.2.15) cells assessed as inhibition of viral surface antigen secretion by ELISA; format: functional, organism-based; in short: as §1
Hepatitis B virus [3] = assay: Antiviral activity against Hepatitis B virus infected in human HepG2(2.2.15) cells assessed as inhibition of viral DNA replication by PCR analysis; format: functional, organism-based
In short: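 HepG 2.2.15 cells grown in RPMI-1640 with 10% fetal calf serum, […] and penicillin/streptomycin at 37 °C, 5% CO2. Compounds added in DMSO, kept below 2.5 μL/mL. HBV DNA quantified by SYBR Green real-time PCR with HBV-specific primers spanning 541–591 bp. IC50 values are means of at least two experiments.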

[4] = Cytotoxicity against human HepG2(2.2.15) cells by modified-MTT assay; format: cell-based
In short: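 HepG 2.2.15 cells in RPMI-1640 with 10% fetal calf serum at 37 °C, 5% CO2. Compounds in DMSO, final DMSO below 2.5 μL/mL. Viability read by modified MTT method. CC50 is the mean of at least two experiments.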

[5] = Selectivity index, ratio of CC50 for human HepG2(2.2.15) cells to IC50 for Hepatitis B virus infected in human HepG2(2.2.15) cells assessed as inhibition of viral DNA replication; format: functional
In short: (§2)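 SI calculated as CC50 (MTT, HepG 2.2.15) divided by IC50 for the named read-out (HBV DNA by real-time PCR, or HBeAg or HBsAg secretion by ELISA), in the same cell line.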

[6] = Selectivity index, ratio of CC50 for human HepG2(2.2.15) cells to IC50 for Hepatitis B virus infected in human HepG2(2.2.15) cells assessed as inhibition of viral surface antigen secretion; format: functional; in short: as §2
[7] = Selectivity index, ratio of CC50 for human HepG2(2.2.15) cells to IC50 for Hepatitis B virus infected in human HepG2(2.2.15) cells assessed as inhibition of viral e antigen secretion; format: functional; in short: as §2

| SMILES | IC50 (Hepatitis B virus [1]) [µM] | IC50 (Hepatitis B virus [2]) [µM] | IC50 (Hepatitis B virus [3]) [µM] | CC50 [4] [µM] | Ratio CC50/IC50 [5] | Ratio CC50/IC50 [6] | Ratio CC50/IC50 [7] |
| --- | --- | --- | --- | --- | --- | --- | --- |
| CC(=O)[C@]1(O)CC[C@@]2(O)[C@]1(C)[C@H](OC(=O)/C=C(\C)C(C)C)C[C@@H]1[C@@]3(C)CC[C@H](OC(=O)/C=C/c4cc(F)cc(F)c4)CC3=CC[C@]12O | 90.7 | 20.3 | 18.6 | > 1340 | >72 | >66 | >14.8 |
| CC(=O)Oc1ccc(/C=C/C(=O)O[C@H]2CC[C@@]3(C)C(=CC[C@]4(O)[C@@H]3C[C@@H](OC(=O)/C=C(\C)C(C)C)[C@@]3(C)[C@]4(O)CC[C@@]3(O)C(C)=O)C2)cc1 | 231 | < 6.96 | 3.42 | < 6.96 | <2 |  |  |
| CC(=O)[C@]1(O)CC[C@@]2(O)[C@]1(C)[C@H](OC(=O)/C=C(\C)C(C)C)C[C@@H]1[C@@]3(C)CC[C@H](OC(=O)/C=C/c4ccccc4[N+](=O)[O-])CC3=CC[C@]12O | 52.7 | 37 | 21.7 | > 1550 | >71.4 | >41.9 | >29.4 |
| COc1ccc(/C=C/C(=O)O[C@H]2CC[C@@]3(C)C(=CC[C@]4(O)[C@@H]3C[C@@H](OC(=O)/C=C(\C)C(C)C)[C@@]3(C)[C@]4(O)CC[C@@]3(O)C(C)=O)C2)cc1OC | 85.2 | 22.1 | 11.8 | > 1600 | >135.6 | >72.7 | >18.8 |
| CC(=O)[C@]1(O)CC[C@@]2(O)[C@]1(C)[C@H](OC(=O)/C=C(\C)C(C)C)C[C@@H]1[C@@]3(C)CC[C@H](OC(=O)/C=C/c4ccccc4Cl)CC3=CC[C@]12O | 550 | 28.4 | 22.9 | > 1150 | >50.1 | >40.4 | >2.1 |
| CC(=O)[C@]1(O)CC[C@@]2(O)[C@]1(C)[C@H](OC(=O)/C=C(\C)C(C)C)C[C@@H]1[C@@]3(C)CC[C@H](OC(=O)/C=C/c4ccccc4)CC3=CC[C@]12O | 94.2 | 48.3 | 5.91 | > 1420 | >239.9 | >29.3 | >15 |
| CC(=O)[C@]1(O)CC[C@@]2(O)[C@]1(C)[C@H](OC(=O)/C=C(\C)C(C)C)C[C@@H]1[C@@]3(C)CC[C@H](OC(=O)/C=C/c4ccc(Cl)c([N+](=O)[O-])c4)CC3=CC[C@]12O | 79.5 | 9.52 | 6.31 | 450 | 71.3 | 47.3 | 5.7 |
| CC(=O)[C@]1(OC(=O)/C=C/c2ccc(Cl)cc2)CC[C@@]2(O)[C@]1(C)[C@H](OC(=O)/C=C(\C)C(C)C)C[C@@H]1[C@@]3(C)CC[C@H](OC(=O)/C=C/c4ccc(Cl)cc4)CC3=CC[C@]12O | > 290 | > 290 | > 290 | > 1160 |  |  |  |
| CC(=O)[C@]1(O)CC[C@@]2(O)[C@]1(C)[C@H](OC(=O)/C=C(\C)C(C)C)C[C@@H]1[C@@]3(C)CC[C@H](OC(=O)/C=C/c4ccc(C(F)(F)F)cc4)CC3=CC[C@]12O | 1270 | 60.2 | 10.1 | > 1270 | >125.9 | >21.1 | >1 |
| COc1cccc(/C=C/C(=O)O[C@H]2CC[C@@]3(C)C(=CC[C@]4(O)[C@@H]3C[C@@H](OC(=O)/C=C(\C)C(C)C)[C@@]3(C)[C@]4(O)CC[C@@]3(O)C(C)=O)C2)c1 | 24.9 | 10.5 | 4.46 | > 1080 | >241.2 | >102 | >43.3 |
| COc1ccc(/C=C/C(=O)O[C@H]2CC[C@@]3(C)C(=CC[C@]4(O)[C@@H]3C[C@@H](OC(=O)/C=C(\C)C(C)C)[C@@]3(C)[C@]4(O)CC[C@@]3(O)C(C)=O)C2)cc1 | 569 | 108 | 10.9 | > 1380 | >127.1 | >12.9 | >2.4 |
| CC(=O)[C@]1(O)CC[C@@]2(O)[C@]1(C)[C@H](OC(=O)/C=C(\C)C(C)C)C[C@@H]1[C@@]3(C)CC[C@H](OC(=O)/C=C/c4cccc(OC(F)(F)F)c4)CC3=CC[C@]12O | > 584 | 236 | 5.71 | 584 | 102.3 | 2.5 |  |
| CC(=O)[C@]1(O)CC[C@@]2(O)[C@]1(C)[C@H](OC(=O)/C=C(\C)C(C)C)C[C@@H]1[C@@]3(C)CC[C@H](OC(=O)/C=C/c4cccc(C(F)(F)F)c4)CC3=CC[C@]12O | > 1190 | 112 | 14.9 | 718 | 48.3 | 6.4 |  |
| CC(=O)[C@]1(O)CC[C@@]2(O)[C@]1(C)[C@H](OC(=O)/C=C(\C)C(C)C)C[C@@H]1[C@@]3(C)CC[C@H](OC(=O)/C=C/c4cc(C(F)(F)F)cc(C(F)(F)F)c4)CC3=CC[C@]12O | 612 | 433 | > 321 | > 1280 |  | >3 | >2.1 |
| CC(=O)[C@]1(O)CC[C@@]2(O)[C@]1(C)[C@H](OC(=O)/C=C(\C)C(C)C)C[C@@H]1[C@@]3(C)CC[C@H](OC(=O)/C=C/c4ccc(C)cc4)CC3=CC[C@]12O | > 550 | 108 | 12 | 550 | 46 | 5.1 |  |
| CC(=O)[C@]1(O)CC[C@@]2(O)[C@]1(C)[C@H](OC(=O)/C=C(\C)C(C)C)C[C@@H]1[C@@]3(C)CC[C@H](OC(=O)/C=C/c4c(F)c(F)c(F)c(F)c4F)CC3=CC[C@]12O | 353 | 26.3 | 9.9 | < 8.22 |  |  |  |
| CC(=O)[C@]1(O)CC[C@@]2(O)[C@]1(C)[C@H](OC(=O)/C=C(\C)C(C)C)C[C@@H]1[C@@]3(C)CC[C@H](OC(=O)/C=C/c4ccc(Cl)cc4)CC3=CC[C@]12O | > 701 | 119 | 16.3 | 701 | 43.1 | 5.9 |  |
| COc1cc(/C=C/C(=O)O[C@H]2CC[C@@]3(C)C(=CC[C@]4(O)[C@@H]3C[C@@H](OC(=O)/C=C(\C)C(C)C)[C@@]3(C)[C@]4(O)CC[C@@]3(O)C(C)=O)C2)ccc1OC(C)=O | 653 | < 9.97 | 4.39 | < 9.97 | <2.3 |  |  |
| COc1cccc(/C=C/C(=O)O[C@H]2CC[C@@]3(C)C(=CC[C@]4(O)[C@@H]3C[C@@H](OC(=O)/C=C(\C)C(C)C)[C@@]3(C)[C@]4(O)CC[C@@]3(OC(=O)/C=C/c3cccc(OC)c3)C(C)=O)C2)c1 | > 1370 | > 1370 | > 342 | > 1370 |  |  |  |
| COc1ccc(/C=C/C(=O)O[C@H]2CC[C@@]3(C)C(=CC[C@]4(O)[C@@H]3C[C@@H](OC(=O)/C=C(\C)C(C)C)[C@@]3(C)[C@]4(O)CC[C@@]3(OC(=O)/C=C/c3ccc(OC)c(OC)c3)C(C)=O)C2)cc1OC | 632 | 528 | > 307 | > 1210 |  | >2.3 | >1.9 |
| CC(=O)[C@]1(OC(=O)/C=C/c2ccccc2[N+](=O)[O-])CC[C@@]2(O)[C@]1(C)[C@H](OC(=O)/C=C(\C)C(C)C)C[C@@H]1[C@@]3(C)CC[C@H](OC(=O)/C=C/c4ccccc4[N+](=O)[O-])CC3=CC[C@]12O | 522 | 116 | > 434 | > 1740 |  | >15 | >3.3 |
| C[C@H](Cn1cnc2c(N)ncnc21)OCP(=O)(O)O [TENOFOVIR ANHYDROUS] | 1160 |  | 0.68 | > 1740 | >2560.2 | >1.2 | >1.5 |
| CC(=O)[C@]1(O)CC[C@@]2(O)[C@]1(C)[C@H](OC(=O)/C=C(\C)C(C)C)C[C@@H]1[C@@]3(C)CC[C@H](OC(=O)/C=C/c4ccc(O)c(O)c4)CC3=CC[C@]12O | > 567 | 16.1 | 9.1 | 8.49 |  |  |  |
| CC(=O)[C@]1(O)CC[C@@]2(O)[C@]1(C)[C@H](OC(=O)/C=C(\C)C(C)C)C[C@@H]1[C@@]3(C)CC[C@H](O)CC3=CC[C@]12O [CAUDATIN] | > 183 |  |  |  | 6 | 1.7 | <1.3 |
